Laboratory results taken from ChEMBL document CHEMBL1152422, “Cytotoxic triterpenoids from the rhizomes of Astilbe chinensis” (J Nat Prod, 2009).

Key:
Format in all cases: functional, cell-based
HL-60 = assay: Cytotoxicity against human HL60 cells by rapid colorimetric assay
Summary of the method: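 HL-60 human promyelocytic leukaemia cells were maintained in IMDM with 20% FBS at 37 °C in a CO2 incubator before testing against the cell panel.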

SNU1 = assay: Cytotoxicity against human SNU1 cells by rapid colorimetric assay
Summary of the method: (§1)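 A549, SNU-1, K562 and HepG2 cells were grown in RPMI1640 and MEM with 10% FBS at 37 °C in a CO2 incubator before testing against the cell panel.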

K562 = assay: Cytotoxicity against human K562 cells by rapid colorimetric assay; summary of the method: as §1
A549 = assay: Cytotoxicity against human A549 cells by rapid colorimetric assay; summary of the method: as §1
HepG2 = assay: Cytotoxicity against human HepG2 cells by rapid colorimetric assay; summary of the method: as §1

Row | SMILES | IC50 (HL-60) [µM] | IC50 (SNU1) [µM] | IC50 (K562) [µM] | IC50 (A549) [µM] | IC50 (HepG2) [µM]
1 | C[C@H]1[C@H](C)CC[C@]2(C)CC[C@]3(C(=O)O)C(=CC[C@@H]4[C@@]5(C)CC[C@H](O)C(C)(C)[C@@H]5CC[C@]43C)[C@H]12 | 8.2 | > 10 | > 10 | > 10 | > 10
2 | CC(=O)O[C@@H]1CC[C@]2(C)[C@H]3CC=C4[C@@H]5[C@@H](C)[C@H](C)CC[C@]5(C)CC[C@@]4(C(=O)O)[C@]3(C)CC[C@H]2C1(C)C | 3.9 | > 10 | > 10 | > 10 | > 10
3 | C=C1[C@@H]2[C@H](O)C[C@]3(C)[C@H](CC=C4[C@@H]5CC(C)(C)CC[C@]5(C)CC[C@]43C(=O)O)[C@@]2(C)CC[C@@H]1O | > 10 | > 10 | > 10 | > 10 | > 10
4 | CC1(C)CC[C@]2(C)CC[C@]3(C(=O)O)C(=CC[C@@H]4[C@@]5(C)CC[C@H](O)[C@](C)(CO)[C@@H]5CC[C@]43C)[C@@H]2C1 | > 10 | > 10 | > 10 | > 10 | > 10
5 | CC1(C)CC[C@]2(C)CC[C@]3(C(=O)O)C(=CC[C@@H]4[C@@]5(C)CC[C@@H](O)C(C)(C)C5=CC[C@]43C)[C@@H]2C1 | > 10 | > 10 | > 10 | > 10 | > 10
6 | CC(=O)O[C@@H]1CC[C@]2(C)[C@H]3CC=C4[C@@H]5CC(C)(C)CC[C@]5(C)CC[C@@]4(C(=O)O)[C@]3(C)CC[C@H]2C1(C)C | 9.3 | > 10 | > 10 | > 10 | > 10
7 | CC1(C)CC[C@]2(C)CC[C@]3(C(=O)O)C(=CC[C@@H]4[C@@]5(C)CC[C@H](O)C(C)(C)[C@@H]5CC[C@]43C)[C@@H]2C1 | 8.9 | 9.3 | > 10 | > 10 | > 10
8 | CC(=O)O[C@H]1CC[C@]2(C)[C@H]3CC=C4[C@@H]5[C@@H](C)[C@H](C)CC[C@]5(C)CC[C@@]4(C(=O)O)[C@]3(C)C[C@@H](O)[C@H]2C1(C)C | 9.6 | > 10 | > 10 | > 10 | > 10
9 | CC(=O)O[C@H]1CC[C@]2(C)[C@H]3CC=C4[C@@H]5CC(C)(C)CC[C@]5(C)CC[C@@]4(C(=O)O)[C@]3(C)C[C@@H](O)[C@H]2C1(C)C | 5.1 | > 10 | > 10 | > 10 | > 10
10 | CC1(C)CC[C@]2(C)CC[C@]3(C(=O)O)C(=CC[C@@H]4[C@@]5(C)CC[C@H](O)[C@@](C)(CO)[C@@H]5[C@H](O)C[C@]43C)[C@@H]2C1 | 3.5 | > 10 | > 10 | > 10 | > 10
11 | CC(=O)O[C@H]1CC[C@]2(C)[C@H]3CC=C4[C@@H]5[C@@H](C)[C@H](C)CC[C@]5(C)CC[C@@]4(C(=O)O)[C@]3(C)CC[C@H]2C1(C)C | 9.4 | > 10 | > 10 | > 10 | > 10
12 | C[C@H]1[C@H](C)CC[C@]2(C)CC[C@]3(C(=O)O)C(=CC[C@@H]4[C@@]5(C)CC[C@H](O)[C@](C)(CO)[C@@H]5[C@H](O)C[C@]43C)[C@H]12 | > 10 | > 10 | > 10 | > 10 | > 10
13 | CC[C@@]1(O)C(=O)OCc2c1cc1n(c2=O)Cc2cc3ccccc3nc2-1 [CAMPTOTHECIN] | 0.8 | – | – | – | –
14 | COc1cccc2c1C(=O)c1c(O)c3c(c(O)c1C2=O)C[C@@](O)(C(=O)CO)C[C@@H]3O[C@H]1C[C@H](N)[C@H](O)[C@H](C)O1 [DOXORUBICIN] | – | 4 | 2.5 | 2.2 | –
